Values belong to the molecule of their own block, whether it stands above or below them. No end group written: not given here. rhodamine = not defined here
Tests used:
[1] = biological target: par3-PDZ3 (Mus musculus, UniProt Q99NH2); experiment: Fluorescence polarization titration of rhodamine-labeled peptides with par3-PDZ3; format: binding, M. musculus; settings: rhodamine labeled peptide
How it was run: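 Mouse par3-PDZ3 (residues 581–689) was expressed in E. coli SG13009 with a cleavable N-terminal His8 tag, purified by Ni2+ affinity, TEV-cleaved and cation-exchange purified. Increasing par3-PDZ3 was titrated into 100nM N-terminally rhodamine-labelled synthetic peptide in 50mM HEPES, 100mM NaCl, 1mM DTT, 1mM EDTA, pH 7.4, 298K (ex 562nm/em 582nm). Kd came from fitting a single-site hyperbolic binding equation.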

[2] = biological target: par3-PDZ3; settings: read-out: Kd for par3-PDZ3; reported value; ref [16]; cited from earlier work
[3] = biological target: par3-PDZ3 (residues 581 to 689 of M. musculus par3) (M. musculus, UniProt Q99NH2 581-689); experiment: fluorescence polarisation
Sequence of par3-PDZ3 (residues 581 to 689 of M. musculus par3) (Q99NH2 581-689): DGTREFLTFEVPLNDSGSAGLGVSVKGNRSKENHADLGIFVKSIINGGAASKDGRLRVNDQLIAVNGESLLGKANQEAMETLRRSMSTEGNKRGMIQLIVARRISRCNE

Sequence of par3-PDZ3 (Mus musculus, UniProt Q99NH2) (Q99NH2 581-689): as above

interaction with par3-PDZ3 (detected or not) [1]: failed to detect any interaction
Molecule: QHSQITKVcoo-

Molecule: DEDQHSQITKVcoo-
Kd [2]: 19 µM

Kd [3]: 6 µM
Molecule: rhodamine-LYGSDPQEELII (reading uncertain) [rhodamine-labeled VE-Cad (773-784)]

binding result [3]: binds
Molecule: rhodamine-LAGSDPQEELII (peptide, UniProt P55284 773-784, looked up, reading uncertain) [rhodamine-labeled VE-Cad (773-784) Y774A]

— article PMC2819025 (Biochemistry, 2010)
